Values after ≈ are worked out from the molar mass of the structure shown.
Experiments:
Bacteroides fragilis [1] = assay: In vitro antimicrobial activity against anaerobic bacteria bacteroides fragilis 111; assay type: functional
Bacteroides fragilis [2] = assay: In vitro antimicrobial activity against anaerobic bacteria bacteroides fragilis 1877; assay type: functional
Bacteroides fragilis [3] = assay: In vitro antimicrobial activity against anaerobic bacteria bacteroides fragilis 1936B,; assay type: functional
Eikenella corrodens = assay: In vitro antimicrobial activity against anaerobic bacteria bacteroides corrodens 1874; assay type: functional
Phocaeicola vulgatus = assay: In vitro antimicrobial activity against anaerobic bacteria bacteroides vulgatus 1211; assay type: functional
[4] = system: Prevotella melaninogenica; assay: In vitro antimicrobial activity against anaerobic bacteria bacteroides melaninogenicus 1856,; assay type: functional
[5] = system: Bacteroides thetaiotaomicron; assay: In vitro antimicrobial activity against anaerobic bacteria bacteroides thetaiotaomicron 1438; assay type: functional
Clostridioides difficile = assay: In vitro antimicrobial activity against anaerobic bacteria Clostridium difficile 2994; assay type: functional
Clostridium perfringens = assay: In vitro antimicrobial activity against anaerobic bacteria clostridium perfringens 81,; assay type: functional
Clostridium septicum = assay: In vitro antimicrobial activity against anaerobic bacteria clostridium septicum 1128; assay type: functional
Chlamydia trachomatis = assay: In vitro antimicrobial activity against chlamydia trachomatis.; assay type: functional
Fusobacterium = assay: In vitro antimicrobial activity against anaerobic bacteria fusobacterium symbiosum 1470; assay type: functional
Haemophilus influenzae [6] = assay: In vitro antimicrobial activity against aerobic bacteria Haemophilus influenzae 76; assay type: functional
Haemophilus influenzae [7] = assay: In vitro antimicrobial activity against aerobic bacteria Haemophilus influenzae MX366,; assay type: functional
Haemophilus influenzae [8] = assay: In vitro antimicrobial activity against Haemophilus influenzae.; assay type: functional
[9] = system: Haemophilus parainfluenzae; assay: In vitro antimicrobial activity against aerobic bacteria Haemophilus parainfluenzae 9796; assay type: functional
Mus musculus [10] = assay: Peripheral plasma levels in mice after oral administration of 50 mg/kg dose for 2 hr; assay type: functional, organism-based; parameters: dose 50 mg/kg
In short: (§1)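 Mice were given the compound orally and sampled for peripheral plasma at each time point. Plasma was assayed microbiologically against Micrococcus luteus seeded in Antibiotic Medium 1. Inhibition zone sizes were read, and concentrations were calculated from each compound's own standard curve. Each value is the mean of five mice per time point.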

Mus musculus [11] = assay: Peripheral plasma levels in mice after oral administration of 50 mg/kg dose for 4 hr; assay type: functional, organism-based; parameters: dose 50 mg/kg; in short: as §1
Mus musculus [12] = assay: Peripheral plasma levels in mice after oral administration of 100 mg/kg dose for 4 hr; assay type: functional, organism-based; parameters: dose 100 mg/kg; in short: as §1
Mus musculus [13] = assay: Peripheral plasma levels in mice after oral administration of 50 mg/kg dose for 0.25 hr; assay type: functional, organism-based; parameters: dose 50 mg/kg; in short: as §1
Mus musculus [14] = assay: Peripheral plasma levels in mice after oral administration of 100 mg/kg dose for 0.25 hr; assay type: functional, organism-based; parameters: dose 100 mg/kg; in short: as §1
Mus musculus [15] = assay: Peripheral plasma levels in mice after oral administration of 100 mg/kg dose for 0.5 hr; assay type: functional, organism-based; parameters: dose 100 mg/kg; in short: as §1
Mus musculus [16] = assay: Peripheral plasma levels in mice after oral administration of 100 mg/kg dose for 1 hr; assay type: functional, organism-based; parameters: dose 100 mg/kg; in short: as §1
Mus musculus [17] = assay: Peripheral plasma levels in mice after oral administration of 100 mg/kg dose for 2 hr; assay type: functional, organism-based; parameters: dose 100 mg/kg; in short: as §1
Mus musculus [18] = assay: Peripheral plasma levels in mice after oral administration of 50 mg/kg dose for 1 hr; assay type: functional, organism-based; parameters: dose 50 mg/kg; in short: as §1
[19] = In vitro antimicrobial activity against anaerobic bacteria peptostreptococcus intermedius 1264; assay type: functional
[20] = system: Peptoniphilus asaccharolyticus; assay: In vitro antimicrobial activity against anaerobic bacteria peptococcus asaccharolyticus 1302; assay type: functional
Anaerococcus prevotii = assay: In vitro antimicrobial activity against anaerobic bacteria peptococcus prevoti 1281; assay type: functional
Cutibacterium acnes = assay: In vitro antimicrobial activity against anaerobic bacteria propionibacterium acnes 79; assay type: functional
Rattus norvegicus [21] = assay: Peripheral plasma levels in rats after oral administration of 100 mg/kg dose for 0.25 hr; assay type: functional, organism-based; parameters: dose 100 mg/kg
In short: (§2)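 Rats received 100 mg/kg orally and were sampled for peripheral plasma. Concentrations were measured by Micrococcus luteus agar-diffusion microbiological assay in Antibiotic Medium 1, with zone sizes converted using the standard curve for the appropriate compound. Each value is the average of three rats per time point.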

Rattus norvegicus [22] = assay: Peripheral plasma levels in rats after oral administration of 100 mg/kg dose for 0.5 hr; assay type: functional, organism-based; parameters: dose 100 mg/kg; in short: as §2
Rattus norvegicus [23] = assay: Peripheral plasma levels in rats after oral administration of 100 mg/kg dose for 1 hr; assay type: functional, organism-based; parameters: dose 100 mg/kg; in short: as §2
Rattus norvegicus [24] = assay: Peripheral plasma levels in rats after oral administration of 100 mg/kg dose for 2 hr; assay type: functional, organism-based; parameters: dose 100 mg/kg; in short: as §2
Rattus norvegicus [25] = assay: Peripheral plasma levels in rats after oral administration of 100 mg/kg dose for 4 hr; assay type: functional, organism-based; parameters: dose 100 mg/kg; in short: as §2
Staphylococcus aureus [26] = assay: In vivo activity against experimental infections in mice Staphylococcus aureus X1 when administered orally; assay type: functional; settings: po
Staphylococcus aureus [27] = assay: In vivo activity against experimental infections in mice Staphylococcus aureus X1 when administered sc; assay type: functional
Streptococcus [28] = assay: In vitro antimicrobial activity against aerobic bacteria Streptococcus B 14; assay type: functional
Streptococcus [29] = assay: In vitro antimicrobial activity against aerobic bacteria Streptococcus B 8; assay type: functional
Streptococcus [30] = assay: In vitro antimicrobial activity against aerobic bacteria Streptococcus C 24; assay type: functional
Streptococcus [31] = assay: In vitro antimicrobial activity against aerobic bacteria Streptococcus D 8043; assay type: functional
Streptococcus [32] = assay: In vitro antimicrobial activity against aerobic bacteria Streptococcus D 9960; assay type: functional
Streptococcus [33] = assay: In vitro antimicrobial activity against aerobic bacteria Streptococcus G Kruder; assay type: functional; settings: Streptococcus; read-out: MIC
[34] = system: Staphylococcus epidermidis; assay: In vitro antimicrobial activity against aerobic bacteria Streptococcus epi 270; assay type: functional
Staphylococcus aureus [35] = assay: In vitro antimicrobial activity against Staphylococcus aureus X1; assay type: functional
Staphylococcus aureus [36] = assay: In vitro antimicrobial activity against aerobic bacteria Staphylococcus aureus 513E; assay type: functional
Staphylococcus aureus [37] = assay: In vitro antimicrobial activity against aerobic bacteria Staphylococcus aureus V140,; assay type: functional
Staphylococcus aureus [38] = assay: In vitro antimicrobial activity against aerobic bacteria Staphylococcus aureus V41; assay type: functional
Staphylococcus aureus [39] = assay: In vitro antimicrobial activity against aerobic bacteria Staphylococcus aureus X400; assay type: functional
Streptococcus pneumoniae [40] = assay: In vivo activity against experimental infections in mice Streptococcus pneumoniae park when administered orally; assay type: functional; settings: po
Streptococcus pneumoniae [41] = assay: In vivo activity against experimental infections in mice Streptococcus pneumoniae park when administered sc; assay type: functional
Streptococcus pneumoniae [42] = assay: In vitro antimicrobial activity against aerobic bacteria Streptococcus pneumoniae B1-438; assay type: functional, streptococcus pneum
Streptococcus pyogenes [43] = assay: In vivo effective dose against experimental infections in rodent caused by Streptococcus pyogenes C203 when administered sc; assay type: functional
Streptococcus sanguinis = assay: In vitro antimicrobial activity against aerobic bacteria Streptococcus sanguis MX132; assay type: functional
Streptococcus pneumoniae [44] = assay: In vitro antimicrobial activity against Streptococcus pneumoniae; assay type: functional
[45] = system: Staphylococcus epidermidis; assay: In vitro antimicrobial activity against Staphylococcus epidermidis EPI1; assay type: functional
[46] = system: Staphylococcus epidermidis; assay: In vitro antimicrobial activity against aerobic bacteria Streptococcus epi 222; assay type: functional
Enterococcus faecium = assay: In vitro antimicrobial activity against Streptococcus faecium X66; assay type: functional, streptococcus fae-cium
Streptococcus pyogenes [47] = assay: In vitro antimicrobial activity against Streptococcus pyogenes C203; assay type: functional
Streptococcus viridans = assay: In vitro antimicrobial activity against aerobic bacteria Streptococcus viridans 9943; assay type: functional
Streptococcus [48] = assay: In vitro antimicrobial activity against aerobic bacteria Streptococcus B 5; assay type: functional
Staphylococcus aureus [49] = assay: In vitro antimicrobial activity against aerobic bacteria Staphylococcus aureus V135; assay type: functional
Haemophilus influenzae [50] = assay: In vitro antimicrobial activity against aerobic bacteria Haemophilus influenzae 465; assay type: functional
[51] = system: Prevotella melaninogenica; assay: In vitro antimicrobial activity against anaerobic bacteria bacteroides melaninogenicus 2736; assay type: functional
[52] = system: Fusobacterium necrophorum; assay: In vitro antimicrobial activity against anaerobic bacteria usobacterium necrophorum 6054A; assay type: functional
Mus musculus [53] = assay: Peripheral plasma levels in mice after oral administration of 50 mg/kg dose for 0.5 hr; assay type: functional, organism-based; parameters: dose 50 mg/kg; in short: as §1
Collinsella aerofaciens = assay: In vitro antimicrobial activity against anaerobic bacteria eubacterium aerofaciens 1235; assay type: functional
Streptococcus [54] = assay: In vitro antimicrobial activity against aerobic bacteria Streptococcus D 2041; assay type: functional
[55] = system: Peptostreptococcus anaerobius; assay: In vitro antimicrobial activity against anaerobic bacteria eubacterium peptostreptococcus anaerobius 1428,; assay type: functional
Streptococcus pyogenes [56] = assay: In vivo effective dose against experimental infections in rodent caused by Streptococcus pyogenes C203 when administered orally; assay type: functional; settings: po

CC[C@H]1OC(=O)C[C@@H](O)[C@H](C)[C@@H](O[C@@H]2O[C@H](C)[C@@H](O)[C@H](N(C)C)[C@H]2O)[C@@H](CCOc2ccccc2)C[C@@H](C)C(=O)/C=C/C(C)=C/[C@@H]1CO[C@@H]1O[C@H](C)[C@@H](O)[C@@H](OC)[C@H]1OC
MIC (Bacteroides fragilis [1]): 1 µg/mL (≈ 1.18 µM)
MIC (Bacteroides fragilis [2]): 1 µg/mL (≈ 1.18 µM)
MIC (Bacteroides fragilis [3]): 1 µg/mL (≈ 1.18 µM)
MIC (Eikenella corrodens): 1 µg/mL (≈ 1.18 µM)
MIC (Phocaeicola vulgatus): 1 µg/mL (≈ 1.18 µM)
MIC [4]: 1 µg/mL (≈ 1.18 µM)
MIC [5]: 2 µg/mL (≈ 2.35 µM)
MIC (Clostridioides difficile): < 0.5 µg/mL
MIC (Clostridium perfringens): < 0.5 µg/mL
MIC (Clostridium septicum): < 0.5 µg/mL
MIC (Chlamydia trachomatis): 0.25 µg/mL (≈ 0.294 µM)
MIC (Fusobacterium): 1 µg/mL (≈ 1.18 µM)
MIC (Haemophilus influenzae [6]): 16 µg/mL (≈ 18.8 µM)
MIC (Haemophilus influenzae [7]): 16 µg/mL (≈ 18.8 µM)
MIC (Haemophilus influenzae [8]): 32 µg/mL (≈ 37.6 µM)
MIC [9]: 32 µg/mL (≈ 37.6 µM)
Concentration (Mus musculus [10]): 1.2 µg/mL
Concentration (Mus musculus [11]): 0.2 µg/mL
Concentration (Mus musculus [12]): 1.2 µg/mL
Concentration (Mus musculus [13]): 3.2 µg/mL
Concentration (Mus musculus [14]): 8.9 µg/mL
Concentration (Mus musculus [15]): 11.5 µg/mL
Concentration (Mus musculus [16]): 13.1 µg/mL
Concentration (Mus musculus [17]): 6.5 µg/mL
Concentration (Mus musculus [18]): 2.4 µg/mL
MIC [19]: 2 µg/mL (≈ 2.35 µM)
MIC [20]: 1 µg/mL (≈ 1.18 µM)
MIC (Anaerococcus prevotii): 1 µg/mL (≈ 1.18 µM)
MIC (Cutibacterium acnes): 8 µg/mL (≈ 9.41 µM)
Concentration (Rattus norvegicus [21]): 2.6 µg/mL
Concentration (Rattus norvegicus [22]): 3.9 µg/mL
Concentration (Rattus norvegicus [23]): 3.4 µg/mL
Concentration (Rattus norvegicus [24]): 4.8 µg/mL
Concentration (Rattus norvegicus [25]): 5.6 µg/mL
ED50 (Staphylococcus aureus [26]): 17 mg/kg
ED50 (Staphylococcus aureus [27]): 4.2 mg/kg
MIC (Streptococcus [28]): 16 µg/mL (≈ 18.8 µM)
MIC (Streptococcus [29]): 8 µg/mL (≈ 9.41 µM)
MIC (Streptococcus [30]): 0.25 µg/mL (≈ 0.294 µM)
MIC (Streptococcus [31]): 2 µg/mL (≈ 2.35 µM)
MIC (Streptococcus [32]): 8 µg/mL (≈ 9.41 µM)
MIC (Streptococcus [33]): 32 µg/mL (≈ 37.6 µM)
MIC [34]: > 128 µg/mL
MIC (Staphylococcus aureus [35]): 0.25 µg/mL (≈ 0.294 µM)
MIC (Staphylococcus aureus [36]): 0.25 µg/mL (≈ 0.294 µM)
MIC (Staphylococcus aureus [37]): 0.25 µg/mL (≈ 0.294 µM)
MIC (Staphylococcus aureus [38]): 0.25 µg/mL (≈ 0.294 µM)
MIC (Staphylococcus aureus [39]): 0.25 µg/mL (≈ 0.294 µM)
ED50 (Streptococcus pneumoniae [40]): > 50 mg/kg
ED50 (Streptococcus pneumoniae [41]): > 20 mg/kg
MIC (Streptococcus pneumoniae [42]): > 128 µg/mL
ED50 (Streptococcus pyogenes [43]): 5 mg/kg
MIC (Streptococcus sanguinis): 1 µg/mL (≈ 1.18 µM)
MIC (Streptococcus pneumoniae [44]): 1 µg/mL (≈ 1.18 µM)
MIC [45]: 0.25 µg/mL (≈ 0.294 µM)
MIC [46]: 0.12 µg/mL (≈ 0.141 µM)
MIC (Enterococcus faecium): 8 µg/mL (≈ 9.41 µM)
MIC (Streptococcus pyogenes [47]): 0.12 µg/mL (≈ 0.141 µM)
MIC (Streptococcus viridans): > 128 µg/mL
MIC (Streptococcus [48]): 4 µg/mL (≈ 4.71 µM)
MIC (Staphylococcus aureus [49]): 0.25 µg/mL (≈ 0.294 µM)
MIC (Haemophilus influenzae [50]): 16 µg/mL (≈ 18.8 µM)
MIC [51]: 1 µg/mL (≈ 1.18 µM)
MIC [52]: 8 µg/mL (≈ 9.41 µM)
Concentration (Mus musculus [53]): 2.7 µg/mL
MIC (Collinsella aerofaciens): 2 µg/mL (≈ 2.35 µM)
MIC (Streptococcus [54]): 8 µg/mL (≈ 9.41 µM)
MIC [55]: < 0.5 µg/mL
ED50 (Streptococcus pyogenes [56]): 9 mg/kg
